# The list is not random: actives were taken first. Their share in the collection is about 1.2%.
# EBNA-1 inh = EBNA-1 DNA-binding inhibitors, primary screen, biochemical, fluorescence polarization; inhibition, % at 14.8 µM; actives 0.34% (n = 300,000); in the data active = inhibition above about 28%
# HCV NS3 hel inh = inhibitors of HCV NS3 helicase, primary screen, biochemical, Cy5 molecular beacon fluorescence; NS3 helicase DNA unwinding; inhibition, % at 10.9 µM; actives 0.56% (n = 290,000); AID 1800, 2009; Hepatitis C virus NS3 helicase;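 active = inhibition above the mean of all tested compounds plus 3 SD, set per campaign, cut at about 35% in these data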;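 note: 0% = DMSO wells and 100% = thioflavine S control wells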
#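 assay system = NS3 helicase fragment of HCV | buffer or medium = MOPS pH 6.5, MgCl2, DTT, Tween20, BSA | timing = 60 min unwinding reaction at 25 °C after ATP addition | signal = Cy5 beacon fluorescence read at start and 1 h | read-out basis = % inhibition of unwinding | control set = low DMSO, high thioflavine S at 110 µM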
# HCV core dimer = inhibitors of HCV core protein dimerization, primary screen, biochemical, TR-FRET, high-throughput. TR-FRET GST/Flag-core106 dimerization, 1536-well. AID 1899, 2009. actives 0.33% (n = 300,000). inhibition, % at 5 µM;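 active = inhibition above the mean of all tested compounds plus 3 SD, set per screening campaign, cut at about 45% in these data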
#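 assay system = GST-tagged and Flag-tagged HCV core protein residues 1-106 | controls = unlabelled core106 and no-GST-core106 wells | incubation = compound-protein-antibody incubation 4 h at 22.5 °C | probe or stimulus = Eu donor and XL665 acceptor anti-tag antibodies | read-out = % inhibition based on acceptor/donor emission ratio | signal = TR-FRET 671 and 617 nm emission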
# ZTA DNA inh = blocks Epstein-Barr virus ZTA, an EBNA-1 counter-screen | P03206 | ZTA-DNA binding, fluorescence polarization | inhibition, % at 11 µM | actives 0.15% (n = 320,000) | AID 2234; in the data active = inhibition above about 33%
# Target sequence (P03206 whole entry, looked up): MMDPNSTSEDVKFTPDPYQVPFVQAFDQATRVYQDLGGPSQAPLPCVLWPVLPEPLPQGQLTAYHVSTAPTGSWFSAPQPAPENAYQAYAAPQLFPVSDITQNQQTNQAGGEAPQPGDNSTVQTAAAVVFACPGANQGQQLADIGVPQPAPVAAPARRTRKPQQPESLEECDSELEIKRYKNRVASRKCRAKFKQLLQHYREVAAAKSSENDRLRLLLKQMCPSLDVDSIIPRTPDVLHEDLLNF
# EBNA-1 confirm = EBNA-1 DNA-binding inhibitors, retest, confirmation, biochemical, fluorescence polarization, triplicate; inhibition, % at 14.8 µM; AID 2292, 2010; Recombinant EBNA-1 DBD, Cy5-DNA fluorescence polarization; actives 35% (n = 830); shares compounds with EBNA-1 inh;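 active = mean inhibition across replicates above a set limit taken from the earlier primary screen, cut at about 28% in these data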;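 note: plate controls were EBNA-1 protein with DMSO for no effect and wells lacking EBNA-1 for full effect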
# ZTA DNA inh trip = EBV Zta DNA binding inhibitors, counter-screen for EBNA-1 inhibitor project, biochemical, fluorescence polarization, triplicate; 830 tested, under 10 active; shares compounds with EBNA-1 inh; Zta-ZRE DNA binding, Cy5 fluorescence polarization; inhibition, % at 11.1 µM;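 active = mean inhibition over triplicates above a set limit taken from the primary EBNA-1 screen, cut at about 37% in these data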;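 note: purified full length Zta protein with Cy5 labeled ZRE DNA probe; 0% = Zta with DMSO and 100% = wells lacking Zta protein; inhibitors lower polarization by freeing the labeled DNA probe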
# * = called active by the depositor; · = not tested or not shown; + = active, no number; ! = not confirmed by another sample.
SMILES,EBNA-1 inh,HCV NS3 hel inh,HCV core dimer,ZTA DNA inh,EBNA-1 confirm,ZTA DNA inh trip
CCOc1ccc(N(CC(=O)N/N=C(\C)c2cccc(NC(C)=O)c2)S(=O)(=O)c2ccccc2)cc1,53*,-10,3,-2,10,7
CC(C)NC(=O)C1CC(=O)N(c2ccc(F)c(Cl)c2)C1 (stereo not drawn),32*,-7,-4,-18,4,6
CCc1ccc(NC(=O)CCCNC(=O)Cn2cnc3sc(C)c(C)c3c2=O)cc1,62*,7,2,10,31*,-10
O=C(CSc1nc(=O)n(CCCN2CCOCC2)c2c1CCC2)Nc1cccc(F)c1,-3,·,1,-10,·,·
COc1ccc(CNC(=O)CCCCCn2c(SCC#N)nc3cc4c(cc3c2=O)OCO4)cc1,38*,11,2,8,6,12
O=C(NCCCCNC(=O)c1cccnc1Cl)c1cccnc1Cl,7,7,-4,3,·,·
COc1ccc2c(c1)[nH]c1c(=O)n(Cc3ccco3)cnc12,37*,-3,-7,5,-2,-13
CCC(=O)Nc1cccc(NC(=S)NC(=O)c2cc3ccccc3o2)c1,31*,2,6,2,12,16
CCCCOc1ccc(C(=O)Nc2ccc(C)cc2[N+](=O)[O-])cc1,34*,11,-6,-5,1,7
O=C(NN1C(=O)c2ccc3c4c(ccc(c24)C1=O)CC3)c1ccc(Br)cc1,55*,-3,12,-7,6,9
Cc1cccc(S(=O)(=O)NNC(=O)c2sc(C)nc2C)c1,-4,-2,-4,-5,·,·
O=C(Cn1cnc(S(=O)(=O)N2CCCC2)c1)Nc1ccc(OC(F)(F)F)cc1,-10,-1,-12,-7,·,·
COc1ccc(OC)c(-c2nn(-c3ccccc3)cc2C(=O)NCC(c2ccco2)N2CCCC2)c1 (stereo not drawn),·,·,·,5,·,·
Cc1ccc(C)c(NC(=O)C(Sc2nc3ccccc3c(=O)n2CC(C)C)c2ccccc2)c1 (stereo not drawn),32*,-5,20,-7,-1,2
CC(C)N1CCNCC1,-9,9,-3,-10,·,·
CN(C)c1cc[n+](/C(C(=S)Nc2ccc(SC(F)F)cc2)=C(/[O-])c2ccccc2)cc1,58*,-8,7,0,43*,-10
COc1ccc(CN(CCN(C)C)c2ccccn2)cc1,+!,1,2,31,8,8
Cc1cc(C(=O)OCC(=O)NC2(C#N)CCCCC2)c(C)o1,·,·,·,0,·,·
Cc1ccccc1C(=O)N1CCC(C(=O)Nc2nc3ccc(F)cc3s2)CC1,3,·,-1,11,·,·
COc1ccc(NC(=S)NC(=O)/C=C/c2ccco2)cc1,-6,11,6,3,·,·
CCc1ccc(/C(C)=N/NC(=O)c2ccc(-n3cnnn3)cc2)cc1,·,·,·,-13,·,·
Cc1ccccc1NC(=O)C1Cc2ccccc2CN1C(=O)c1ccco1 (stereo not drawn),-6,11,13,0,·,·
C#CCOCCOCCOCCNc1nc(N2CCN(C(=O)CCCCCCCCCCNC(=O)[C@@H](CCSC)n3cc(CCO)nn3)CC2)nc(N2CCN(C(=O)CCCCCCCCCCNC(=O)[C@H](CCC(=O)O)n3cc(CCCCCN)nn3)CC2)n1,6,·,-9,-12,·,·
NC(=O)c1sc2nc(-c3cccs3)ccc2c1N,0,0,9,-18,·,·
CN(C(=S)NC(=O)c1ccccc1)C1CCCCC1,9,-6,-6,-1,·,·
SMILES,EBNA-1 inh,HCV NS3 hel inh,HCV core dimer,ZTA DNA inh,EBNA-1 confirm,ZTA DNA inh trip
Cc1cc(NC(=O)CSc2nc(-c3ccc(Cl)cc3)cs2)no1,40*,-7,4,15,7,-12
CCCCN(C(=O)c1cccc(-n2cccc2)c1)c1c(N)n(Cc2ccccc2)c(=O)[nH]c1=O,31*,·,48*,22,-4,-7
O=C(/C=C/c1ccccc1)c1cc(Br)ccc(=O)c1O,-3,20,8,5,·,·
COc1ccc2[nH]c3nc(SCc4nnc(-c5ccc(C)cc5)o4)nnc3c2c1,55*,2,8,3,40*,6
O=C1/C(=C\c2ccc(O)cc2)SC(=S)N1c1cccnc1,31*,4,-11,7,21,11
Cc1ccc(S(=O)(=O)n2nccc2-c2c(-c3ccc(Cl)cc3)noc2C)cc1,-9,-8,7,-14,·,·
CC(=O)Nc1ccc(/C=C/c2nc(-c3ccccc3O)n[nH]2)cc1,45*,-6,-4,1,-6,1
CN1C(C(=O)NCc2ccco2)=CC(c2ccc(F)cc2)=NS1(=O)=O,2,12,9,2,·,·
N#C/C(N=Nc1ccccc1O)=N\Nc1ccccc1O,11,·,-56,-14,·,·
Cc1c(Cl)cccc1NC(=O)c1ccc(OCC(=O)NCc2ccccc2)cc1,33*,-8,-1,-2,44*,14
CCc1cc2ccc(C)cc2nc1SCC(=O)Nc1cc(C)on1,7,-2,5,13,·,·
COc1ccc(CN2CC(C(=O)N3CCOCC3)CC2=O)cc1 (stereo not drawn),47*,-2,-1,-3,-13,-26
CS(=O)(=O)N1CCC(C(=O)NCc2ccc(F)cc2)CC1,-17,-1,0,-18,·,·
Cc1ccccc1NC(=O)c1c(C)[nH]c(=S)c(C#N)c1-c1ccc(Cl)cc1,5,10,12,3,·,·
O=C(Nc1cccc(S(=O)(=O)N2CCOCC2)c1)c1ccc2ccccc2n1,6,6,-3,-7,·,·
Cc1ccc(NC(=O)CS(=O)CC(=O)N(CC(=O)NC(C)(C)C)c2cccc(C)c2C)cc1 (stereo not drawn),-13,-13,-2,11,·,·
CC(C(=O)Nc1ccc(C(=O)O)c(O)c1)N1C(=O)/C(=C\c2ccco2)SC1=S (stereo not drawn),2,24,2,27,·,·
CCn1c(=O)c(C(=O)NCc2ccc(OC)c(OC)c2)c(O)c2ccccc21,30*,3,2,-1,-2,1
CSc1nc2ccc(NC(=O)c3ccc(Cl)s3)cc2s1,38*,11,-5,-6,34*,3
Cc1cccc(NC2=C/C(=N/S(=O)(=O)c3cccs3)c3ccccc3C2=O)c1,0,2,-3,8,·,·
COc1cc(C(=O)NNC(=S)NC(=O)/C=C/c2ccccc2)cc(OC)c1OC,77*,8,2,-4,35*,4
COc1ccccc1-n1nc(C(=O)Nc2ccc3c(c2)OCO3)c2ccccc2c1=O,7,1,20,-2,·,·

# High-throughput results from PubChem.
